A short description of data set [1]: Circular dichroism, percentage helicity. The conditions noted are these: Percentage helicity derived using circular dichroism, peptide free in solution. The format is physicochemical. The gist of the method: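 Peptides were N-terminally acetylated and C-terminally amidated, and HPLC-purified to >90% purity. Stapled variants carried an (i, i + 3) hydrocarbon linkage. Percentage helicity was derived from circular dichroism spectra.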

Data set [2] addresses T1, Full-length human eIF4E (human, UniProt P06730 1-217). The data set can be described thus: fluorescence polarisation.
The target in data set [3] is T1, Full-length human eIF4E. The data set can be described thus: SPR.
Data set [4] has as its target T1, Full-length human eIF4E. As to the kind of experiment: fluorescence polarisation. The source holds these as a separate data set.

Where a SMILES comes first, the peptide text is derived from it.

T1 sequence (P06730 whole entry): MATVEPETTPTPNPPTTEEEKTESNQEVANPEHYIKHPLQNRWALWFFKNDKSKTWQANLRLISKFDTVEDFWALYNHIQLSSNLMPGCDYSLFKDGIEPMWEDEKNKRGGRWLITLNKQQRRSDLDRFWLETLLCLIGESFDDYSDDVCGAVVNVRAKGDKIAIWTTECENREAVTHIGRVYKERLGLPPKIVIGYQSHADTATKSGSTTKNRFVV

Molecule `CC(=O)N[C@@H](CCCCN)C(=O)N[C@@H](CCCCN)C(=O)N[C@@H](CCCNC(=N)N)C(=O)N[C@@H](Cc1ccc(O)cc1)C(=O)N[C@@H](CO)C(=O)N[C@@H](CCCNC(=N)N)C(=O)N[C@@H](CCC(=O)O)C(=O)N[C@@H](Cc1ccccc1)C(=O)N[C@@H](CC(C)C)C(=O)N[C@@H](CC(C)C)C(=O)NCC(=O)N[C@@H](Cc1ccccc1)C(N)=O` [eIF4G^D5S] (Ac-KKRYSREFLLGF-NH2) yielded a Helicity in data set [1] of 0%.

B1: eIF4G^D5S peptide (peptide)
peptide: Ac-KKRYSREFLLGF-NH2
For the molecule B1, the Kd with Full-length human eIF4E [2] worked out at 195 ± 12.1 nM; with Full-length human eIF4E [3], 99.9 ± 6.2 nM.

B2: FAM labeled tracer peptide (KKRYSRDFLLALQK-(FAM)) (peptide)
peptide: Ac-KKRYSRDFLLALQK(FAM)-NH2
As for B2, the binding result with Full-length human eIF4E [4] is given as “binds”.

The values above are taken from publication PMC6506440 (Scientific Reports, 2013).
